The results in this text go back to ChEMBL document CHEMBL2169796, “Antiproliferative and antimigratory actions of synthetic long chain n-3 monounsaturated fatty acids in breast cancer cells that overexpress cyclooxygenase-2” (J Med Chem, 2012).

Activity calls are given as the source filed them. The calls are words filed in the database; no cut-off is given here.

The target of experiment [1] is T1, Prostaglandin G/H synthase 2 (Homo sapiens) (UniProt P35354).
T1 sequence (whole entry): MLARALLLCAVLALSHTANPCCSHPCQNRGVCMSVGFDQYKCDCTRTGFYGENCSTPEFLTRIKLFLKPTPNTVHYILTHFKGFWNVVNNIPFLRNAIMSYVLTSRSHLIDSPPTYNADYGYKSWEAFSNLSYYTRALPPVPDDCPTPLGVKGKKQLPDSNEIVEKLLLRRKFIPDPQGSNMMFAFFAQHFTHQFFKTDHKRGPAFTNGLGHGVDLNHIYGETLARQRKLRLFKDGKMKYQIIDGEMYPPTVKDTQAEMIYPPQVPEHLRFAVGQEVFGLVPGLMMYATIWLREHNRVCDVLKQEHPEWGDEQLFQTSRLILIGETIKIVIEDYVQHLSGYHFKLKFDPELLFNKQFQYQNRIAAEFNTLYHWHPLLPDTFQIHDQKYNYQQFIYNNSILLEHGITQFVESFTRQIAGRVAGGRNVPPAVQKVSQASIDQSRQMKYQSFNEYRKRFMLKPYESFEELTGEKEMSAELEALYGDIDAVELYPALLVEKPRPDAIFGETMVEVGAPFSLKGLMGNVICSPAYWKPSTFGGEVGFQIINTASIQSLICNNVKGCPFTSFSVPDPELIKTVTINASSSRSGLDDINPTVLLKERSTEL
The experiment is described as follows: Inhibition of COX2 overexpressed in human MDA-MB-468 cells assessed as reduction in basal PGE2 level at 50 uM over 48 hrs by LC-MS-MS assay relative to control; values are per cent of control.

Experiment [2] relates to MDA-MB-468. Put plainly: Cytotoxicity against human MDA-MB-468 cells assessed as reduction in viable cells after 48 hrs by trypan blue exclusion assay. The experiment is classed as functional. The method, boiled down: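 COX-2-overexpressing MDA-MB-468 transfectants exposed to fatty acids at 20 and 50 μM for 48 h; viable cells counted by trypan blue exclusion, expressed as decrease from control.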

In experiment [3] the test system is MDA-MB-468. Put plainly: Antiproliferative activity against human MDA-MB-468 cells after 24 hrs by MTT assay. Type of experiment: functional, cell-based.
Experiment [4] deals with T1, Prostaglandin G/H synthase 2 (Homo sapiens). The experiment is described as follows: Inhibition of COX2 overexpressed in human MDA-MB-468 cells assessed as reduction in arachidonic acid-induced PGE2 production at 50 uM over 48 hrs by LC-MS-MS assay relative to control; values are per cent of control.
Experiment [5] shares this target. Put plainly: Inhibition of COX-2 overexpressed in human MDA-MB-468 cell lysate assessed as reduction in arachidonic acid-induced PGE2 formation at 50 uM by LC-MS-MS assay; values are per cent of control.
For experiment [6] the target is unchanged. Put plainly: Inhibition of peroxidase activity of COX-2 overexpressed in human MDA-MB-468 cells at 50 uM by spectrophotometry; values are per cent of control.
Experiment [7] relates to MDA-MB-468. The experiment is described as follows: Proapoptotic activity in human MDA-MB-468 cells assessed as activation of caspase-3 by luminometry. Type of experiment: functional, cell-based.
For experiment [8], the system named is MDA-MB-468. The experiment is described as follows: Antiproliferative activity against human MDA-MB-468 cells after 48 hrs by MTT assay. Conditions: MDA-MB-468, 48 h. Type of experiment: functional, cell-based.
Experiment [9] concerns MDA-MB-468. Put plainly: Inhibition of cell invasion in human MDA-MB-468 cells overexpressing COX-2 at 20 uM after 20 hrs by matrigel droplet assay relative to untreated-control; values are per cent of control. Conditions: MDA-MB-468, 20 h.
The target of experiment [10] is T1, Prostaglandin G/H synthase 2 (Homo sapiens). The experiment is described as follows: Inhibition of COX-2 overexpressed in human MDA-MB-468 cell lysate assessed as reduction in arachidonic acid-induced PGE2 formation at 50 uM by LC-MS-MS assay. The experiment is classed as cell-free. The procedure, abridged:
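Lysate of confluent COX-2-overexpressing MDA-MB-468 cells incubated with heme (10 μM), arachidonic acid (20 μM) and analogue (50 μM) in Tris-HCl 100 mM pH 8.0; quenched with ice-cold acetonitrile plus PGE2-d4, SPE cleanup, PGE2 quantified by negative-ion ESI LC-MS-MS.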

The target is the same in experiment [11]. Put plainly: Inhibition of COX2 overexpressed in human MDA-MB-468 cells assessed as reduction in basal PGE2 level at 50 uM over 48 hrs by LC-MS-MS assay relative to control. The experiment is classed as cell-based. The method, boiled down:
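Intact COX-2-overexpressing MDA-MB-468 cells given fatty acid (50 μM) for 48 h without added substrate; basal PGE2 in medium measured by LC-MS-MS, as % of control.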

Experiment [12] relates to MDA-MB-468. Put plainly: Inhibition of cell invasion in human MDA-MB-468 cells overexpressing COX-2 at 20 uM after 20 hrs by matrigel droplet assay relative to untreated-control. Type of experiment: functional. The procedure, abridged:
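Cells (3.5 × 10^6/mL) mixed with Matrigel, 20 μL droplets set 5 min at 37 °C, then covered with endothelial growth medium-2 with 10% FBS containing fatty acid (10 or 20 μM) for 20 h at 37 °C, 5% CO2; cells migrating out of droplets counted by phase-contrast microscopy, vs DMSO control.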

For experiment [13], the system named is MDA-MB-468. The experiment is described as follows: Inhibition of cell invasion in human MDA-MB-468 cells overexpressing COX-2 at 10 uM after 20 hrs by matrigel droplet assay relative to untreated-control; values are per cent of control. The conditions noted are these: MDA-MB-468, 20 h.

In the case of `CC/C=C\CCCCCCCCCCCCCCCCC(=O)O`, the residual activity in [1] stood at 49%; in experiment [4], 40%; in experiment [5], 42%; in experiment [6], 54%. Besides, in the experiment with MDA-MB-468 [2], the result was inactive. For the same compound, the Activity entry in the experiment with MDA-MB-468 [3] was “Dose-dependent effect”. In the experiment with MDA-MB-468 [7], the concentration giving a half-maximal response (EC50) was 12 µM. In the experiment on MDA-MB-468 [8], this compound displayed an IC50 of 9.3 µM. The compound also returned a level, % of control at 20 µM in the experiment with MDA-MB-468 [9] of 59%.
With `CC/C=C\CCCCCCCCCCCCCCC(=O)O`, the inhibition entry in experiment [10] is “Active”. In addition, the inhibition result (in experiment [11]; with MDA-MB-468 [12]) was “inactive” in each case. The Activity was 20% with MDA-MB-468 [2] and “Dose-dependent effect” with MDA-MB-468 [3]. In experiment [6], this compound had a residual activity of 71%. For the same compound, the EC50 in the experiment on MDA-MB-468 [7] came to 43 µM. This compound had an IC50 in the experiment with MDA-MB-468 [8] of 36 µM.
Take `CC/C=C\CCCCCCCCCCCCCC(=O)O`: the inhibition entry (in experiment [11]; with MDA-MB-468 [12]) was “inactive” in each case. In addition, the outcome in the experiment on MDA-MB-468 [2] was inactive. Moreover, the Activity entry in the experiment with MDA-MB-468 [3] was “Dose-dependent effect”. Further, the EC50 with MDA-MB-468 [7] worked out at 54 µM. Further, the 50% inhibitory concentration (IC50) with MDA-MB-468 [8] was more than 100 µM.
In the case of `CC/C=C\CCCCCCCCCCCCCCCCCC(=O)O`, the residual activity was found to be 45% in experiment [1], 40% in [4], 42% in experiment [5] and 58% in [6]. In addition, the outcome with MDA-MB-468 [2] was inactive. For the same compound, in the experiment on MDA-MB-468 [3], the Activity entry was “Dose-dependent effect”. For the same compound, the level, % of control at 10 µM in the experiment with MDA-MB-468 [13] amounted to 48%. Besides, the EC50 in the experiment on MDA-MB-468 [7] turned out to be 26 µM. The half-maximal inhibitory concentration (IC50) in the experiment with MDA-MB-468 [8] is 21 µM. Moreover, the level, % of control at 20 µM in the experiment on MDA-MB-468 [9] amounted to 48%.
For `CC/C=C\CCCCCCCCCCCCCCCC(=O)O`, the residual activity is 46% in experiment [1], 42% in experiment [5] and 62% in [6]. In addition, the outcome with MDA-MB-468 [2] was inactive. The Activity entry in the experiment on MDA-MB-468 [3] was “Dose-dependent effect”. For the same compound, the concentration giving a half-maximal response (EC50) in the experiment with MDA-MB-468 [7] stood at 43 µM. For the same compound, in the experiment on MDA-MB-468 [8], half-maximal inhibition (IC50) was put at 31 µM. Besides, in the experiment with MDA-MB-468 [9], the level, % of control at 20 µM is 75%.
Take `CCCCC/C=C\C/C=C\C/C=C\C/C=C\CCCC(=O)O` [ARACHIDONIC ACID]: in the experiment with MDA-MB-468 [7], the concentration giving a half-maximal response (EC50) was more than 100 µM. This compound also had an IC50 with MDA-MB-468 [8] of more than 100 µM.
On to `CC/C=C\CCCCCCCCCCCC(=O)O`, for which the inhibition result (in experiment [11]; with MDA-MB-468 [12]) was “inactive” in each case. Further, the Activity was 25% in the experiment on MDA-MB-468 [2] and “Dose-dependent effect” with MDA-MB-468 [3]. Besides, in the experiment with MDA-MB-468 [7], the concentration giving a half-maximal response (EC50) is more than 100 µM. The compound further came in with a 50% inhibitory concentration (IC50) in the experiment with MDA-MB-468 [8] of more than 100 µM.
For the compound `CC/C=C\C/C=C\C/C=C\C/C=C\C/C=C\CCCC(=O)O` [ICOSAPENT], in the experiment with MDA-MB-468 [7], the 50% effective concentration (EC50) is more than 100 µM. Besides, the IC50 in the experiment on MDA-MB-468 [8] is more than 100 µM.
As for `CC/C=C\CCCCCCCCCCCCC(=O)O`, the inhibition entry (in experiment [11]; in the experiment on MDA-MB-468 [12]) was “inactive” each time. In the experiment with MDA-MB-468 [2], the outcome was inactive. The Activity result with MDA-MB-468 [3] is “Dose-dependent effect”. For the same compound, in the experiment with MDA-MB-468 [7], the concentration for a half-maximal effect (EC50) was 69 µM. The same compound displayed an IC50 in the experiment on MDA-MB-468 [8] of more than 100 µM.
